This is an account of results in ChEMBL document CHEMBL2424619, “Small-molecule ligands of methyl-lysine binding proteins: optimization of selectivity for L3MBTL3” (J Med Chem, 2013).

pIC50: −log10 of the molar value. Some results are limits rather than exact numbers.

A word on the pIC50: it is the IC50 on a negative log10 scale, so that one unit is a factor of ten. One may read the inhibition as how much of the control response was suppressed.

The target of experiment [1] is T1, Muscarinic acetylcholine receptor M1 (Homo sapiens, UniProt P11229).
T1 sequence (P11229 whole entry): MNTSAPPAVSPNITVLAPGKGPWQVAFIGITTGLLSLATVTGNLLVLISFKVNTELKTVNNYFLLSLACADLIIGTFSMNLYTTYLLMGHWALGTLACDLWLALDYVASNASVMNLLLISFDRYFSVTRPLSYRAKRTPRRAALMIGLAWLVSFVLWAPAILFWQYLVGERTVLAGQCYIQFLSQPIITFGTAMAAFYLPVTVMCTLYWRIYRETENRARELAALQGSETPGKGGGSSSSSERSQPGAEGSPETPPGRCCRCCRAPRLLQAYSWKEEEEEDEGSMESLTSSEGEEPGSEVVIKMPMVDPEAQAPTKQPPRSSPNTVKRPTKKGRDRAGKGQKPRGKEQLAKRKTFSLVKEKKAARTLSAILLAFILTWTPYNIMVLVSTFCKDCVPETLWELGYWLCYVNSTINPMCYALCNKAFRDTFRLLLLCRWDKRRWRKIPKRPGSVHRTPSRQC
In words: Antagonist activity at muscarinic M1 receptor (unknown origin) expressed in HEK293T cells assessed as inhibition of UNC1679 calcium mobilization. In kind it is functional, cell-based, HEK-293T. For orientation: A change in cytosolic calcium serves as a functional read-out for many receptors and channels.

For experiment [2], the target named is T2, Muscarinic acetylcholine receptor M1 (Homo sapiens) (UniProt P11229).
T2 sequence (whole entry): T1 sequence (P11229 whole entry)
In words: Antagonist activity at muscarinic M1 receptor (unknown origin) expressed in HEK293T cells assessed as inhibition of UNC1679 calcium mobilization at 30 uM. The settings on record: HEK-293T. In kind it is functional, cell-based. An outline of the steps:
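Test compound assayed for M1 antagonism at one concentration, 30 μM, scored as percent inhibition.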

As to `O=C(c1ccc(C(=O)N2CCC(N3CCCC3)CC2)c(Nc2ccccc2)c1)N1CCC(N2CCCC2)CC1`, the pIC50 in experiment [1] was 5.46.
Take `CCN1Cc2ccc(NC(=O)c3ccc(C(=O)N4CCC(C5CCCN5)CC4)cc3)cc2C1` (configuration not stated): the inhibition in experiment [2] is less than 20%.
